Laboratory results: ChEMBL document CHEMBL2150901, “Synthesis and biological activity of tricyclic cycloalkylimidazo-, pyrimido- and diazepinopurinediones” (Eur J Med Chem, 2011)
Calls of active or inactive are those of the source. The rule behind the calls is not given here.

What was measured:
Adenosine receptor A1 = target: T1, Adenosine receptor A1 (Rattus norvegicus, UniProt P25099); assay: Displacement of [3H]CCPA from adenosine A1 receptor in rat brain cortical membrane; format: cell membranes
T1 sequence (P25099 whole entry): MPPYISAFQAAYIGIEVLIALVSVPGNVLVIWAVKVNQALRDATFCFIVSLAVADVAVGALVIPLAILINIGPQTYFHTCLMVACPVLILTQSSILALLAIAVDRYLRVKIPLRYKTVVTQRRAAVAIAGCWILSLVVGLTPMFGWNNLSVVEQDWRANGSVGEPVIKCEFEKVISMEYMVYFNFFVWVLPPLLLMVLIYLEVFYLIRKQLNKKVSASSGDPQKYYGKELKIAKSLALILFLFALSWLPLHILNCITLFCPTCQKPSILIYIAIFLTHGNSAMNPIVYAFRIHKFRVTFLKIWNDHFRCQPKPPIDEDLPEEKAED

Mus musculus [1] = assay: Anticonvulsant activity in F1 albino mouse assessed as protection against maximal electroshock-induced seizures at 300 mg/kg, ip after 4 hrs; format: functional, organism-based; set-up: dose 300 mg/kg
Summary of the method: (§1)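 Male albino F-1 mice (18–25 g), groups of 1–5 (rotorod 2–8). Compound given ip as a suspension in 0.5% methylcellulose at 30, 100 and 300 mg/kg. Seizures by maximal electroshock or subcutaneous pentylenetetrazole; neurotoxicity by rotorod. Read at 0.5 and 4 h, with some at 0.25, 1 and 2 h. Value is the minimum active dose, with protected (or toxic)/tested animals.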

Mus musculus [2] = assay: Anticonvulsant activity in F1 albino mouse assessed as protection against subcutaneous pentylenetetrazole-induced seizures at 300 mg/kg, ip after 4 hrs; format: functional, organism-based; set-up: dose 300 mg/kg; summary of the method: as §1
Rattus norvegicus = organism: Rattus norvegicus; assay: Selectivity ratio of Ki for adenosine A1 receptor in rat brain cortical membrane to Ki for adenosine A2A receptor in rat brain striatal membrane; format: cell membranes
Summary of the method: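 Ki ratios from radioligand competition binding. Rat A1 used brain cortical membranes and rat A2A used brain striatal membranes. Human A1 and A2A used membranes of CHO cells expressing the receptors. A1 radioligand [³H]CCPA; A2A radioligand [³H]MSX-2. Potent compounds were tested at 6–7 concentrations spanning 3 orders of magnitude.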

Mus musculus [3] = assay: Anticonvulsant activity in F1 albino mouse assessed as protection against maximal electroshock-induced seizures at 300 mg/kg, ip after 0.25 hrs; format: functional, organism-based; set-up: dose 300 mg/kg; summary of the method: as §1
Mus musculus [4] = assay: Neurotoxicity in F1 albino mouse assessed as minimal motor impairment at 300 mg/kg, ip after 1 hr by rotorod test; format: toxicity, organism-based; set-up: dose 300 mg/kg, route intraperitoneal; settings: in vivo; summary of the method: as §1
Mus musculus [5] = assay: Anticonvulsant activity in F1 albino mouse assessed as protection against subcutaneous pentylenetetrazole-induced seizures at 300 mg/kg, ip after 0.5 hrs; format: functional, organism-based; set-up: dose 300 mg/kg; summary of the method: as §1
Mus musculus [6] = assay: Neurotoxicity in F1 albino mouse assessed as minimal motor impairment at 300 mg/kg, ip after 0.5 hrs by rotorod test; format: toxicity, organism-based; set-up: dose 300 mg/kg, route intraperitoneal; settings: in vivo; summary of the method: as §1
Mus musculus [7] = assay: Anticonvulsant activity in F1 albino mouse assessed as protection against subcutaneous pentylenetetrazole-induced seizures at 300 mg/kg, ip after 0.25 hrs; format: functional, organism-based; set-up: dose 300 mg/kg; summary of the method: as §1
Mus musculus [8] = assay: Neurotoxicity in F1 albino mouse assessed as minimal motor impairment at 300 mg/kg, ip after 4 hrs by rotorod test; format: toxicity, organism-based; set-up: dose 300 mg/kg, route intraperitoneal; settings: in vivo; summary of the method: as §1
Mus musculus [9] = assay: Neurotoxicity in F1 albino mouse assessed as minimal motor impairment at 300 mg/kg, ip after 0.25 hrs by rotorod test; format: toxicity, organism-based; set-up: dose 300 mg/kg, route intraperitoneal; settings: in vivo; summary of the method: as §1
Mus musculus [10] = assay: Anticonvulsant activity in F1 albino mouse assessed as protection against maximal electroshock-induced seizures at 300 mg/kg, ip after 1 hr; format: functional, organism-based; set-up: dose 300 mg/kg; summary of the method: as §1
Adenosine receptor A2a = Adenosine receptor A2a (Rattus norvegicus, UniProt P30543); assay: Displacement of [3H]MSX-2 from adenosine A2A receptor in rat brain striatal membrane; format: cell membranes
Mus musculus [11] = assay: Anticonvulsant activity in F1 albino mouse assessed as protection against maximal electroshock-induced seizures at 300 mg/kg, ip after 0.5 hrs; format: functional, organism-based; set-up: dose 300 mg/kg; summary of the method: as §1
Mus musculus [12] = assay: Anticonvulsant activity in F1 albino mouse assessed as protection against subcutaneous pentylenetetrazole-induced seizures at 300 mg/kg, ip after 1 hr; format: functional, organism-based; set-up: dose 300 mg/kg; summary of the method: as §1
[13] = target: T2, Adenosine receptor A1 (Rattus norvegicus) (UniProt P25099); assay: Displacement of [3H]CCPA from adenosine A1 receptor in rat brain cortical membrane at 25 uM; format: cell membranes
T2 sequence (whole entry): T1 sequence (P25099 whole entry)

Chain of Adenosine receptor A2a (P30543 whole entry): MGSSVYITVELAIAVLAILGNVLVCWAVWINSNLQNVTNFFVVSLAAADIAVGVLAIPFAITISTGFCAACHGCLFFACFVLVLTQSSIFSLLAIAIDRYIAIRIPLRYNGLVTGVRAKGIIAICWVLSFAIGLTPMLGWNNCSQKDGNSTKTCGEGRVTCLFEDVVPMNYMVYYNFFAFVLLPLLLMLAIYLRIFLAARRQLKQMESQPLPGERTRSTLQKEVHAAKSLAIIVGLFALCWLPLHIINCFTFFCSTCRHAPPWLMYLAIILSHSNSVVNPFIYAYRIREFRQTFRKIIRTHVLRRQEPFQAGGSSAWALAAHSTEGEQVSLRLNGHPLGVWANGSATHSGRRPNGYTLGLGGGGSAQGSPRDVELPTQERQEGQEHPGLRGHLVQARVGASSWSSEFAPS

Row | SMILES | Ki (Adenosine receptor A1) [nM] | Activity (Mus musculus [1]) | Activity (Mus musculus [2]) | Ratio Ki (Rattus norvegicus) | Activity (Mus musculus [3]) | Activity (Mus musculus [4]) | Activity (Mus musculus [5]) | Activity (Mus musculus [6]) | Activity (Mus musculus [7]) | Activity (Mus musculus [8]) | Activity (Mus musculus [9]) | Activity (Mus musculus [10]) | Ki (Adenosine receptor A2a) [nM] | Activity (Mus musculus [11]) | Activity (Mus musculus [12]) | inhibition [13] [%]
1 | Cn1c(=O)c2c(nc3n2CCN3CCC2=CCCCC2)n(C)c1=O | 2450 | inactive | inactive | 1 | inactive | Non-toxic | inactive | Non-toxic | inactive | Toxic | Non-toxic | inactive | 2020 | inactive | inactive | 
2 | Cn1c(=O)c2c(nc3n2CCCCN3C2CCCCC2)n(C)c1=O | 2130 | inactive | inactive | 1 | inactive | Non-toxic | inactive | Non-toxic | inactive | Non-toxic | Non-toxic | inactive | 2960 | inactive | inactive | 
3 | Cn1c(=O)c2c(nc3n2CCCN3C2CC2)n(C)c1=O | ≥ 25000 | inactive | inactive | 20 | inactive | Non-toxic | inactive | Toxic | inactive | Non-toxic | Non-toxic | inactive | 1240 | inactive | inactive | 43
4 | CC1CCCCC1N1CCCn2c1nc1c2c(=O)n(C)c(=O)n1C (mixture of isomers) | > 25000 | inactive | inactive | > 23 | inactive | Non-toxic | inactive | Non-toxic | inactive | Non-toxic | Non-toxic | inactive | 1080 | inactive | inactive | 31
5 | Cn1c(=O)c2c(nc3n2CCCCN3C2CCCC2)n(C)c1=O | 5060 | inactive | inactive | 4 | inactive | Non-toxic | inactive | Non-toxic | inactive | Non-toxic | Non-toxic | inactive | 1380 | inactive | inactive | 
6 | Cn1c(=O)c2c(nc3n2CCN3C2CCCC2)n(C)c1=O | 25000 | inactive | inactive | 8 | inactive | Non-toxic | Active | Toxic | inactive | Non-toxic | Non-toxic | inactive | 3100 | inactive | inactive | 50
7 | C[C@H](C1CCCCC1)N1CCCn2c1nc1c2c(=O)n(C)c(=O)n1C | 7890 | inactive | inactive | 6 | inactive | Non-toxic | inactive | Non-toxic | inactive | Non-toxic | Non-toxic | inactive | 1300 | inactive | inactive | 
8 | CC(C1CCCCC1)N1CCCn2c1nc1c2c(=O)n(C)c(=O)n1C (racemic) | 7580 | inactive | inactive | 6 | inactive | Non-toxic | inactive | Non-toxic | inactive | Non-toxic | Non-toxic | inactive | 1240 | inactive | inactive | 
9 | CC1CCCCC1N1CCCCn2c1nc1c2c(=O)n(C)c(=O)n1C (mixture of isomers) | > 25000 | inactive | inactive | > 7 | inactive | Non-toxic | Active | Non-toxic | inactive | Non-toxic | Non-toxic | inactive | 3460 | inactive | inactive | 27
10 | Cn1c(=O)c2c(nc3n2CCN3CC2CCCCC2)n(C)c1=O | ≥ 25000 | inactive | inactive | > 13 | inactive | Non-toxic | inactive | Non-toxic | inactive | Non-toxic | Non-toxic | inactive | 2000 | inactive | inactive | 41
